Data taken from ChEMBL document CHEMBL3232958, “Antiproliferative and uncoupling effects of delocalized, lipophilic, cationic gallic acid derivatives on cancer cell lines. Validation in vivo in singenic mice” (J Med Chem, 2014).
Activity calls are given as the source filed them. The calls are words filed in the database; no cut-off is given here.

Tests used:
[1] = tested on: TA3/Ha; assay: Induction of apoptosis in mouse TA3/Ha cells assessed as caspase 3 activation at 0.5 uM after 24 hrs by Western blot analysis; type: functional, cell-based
Outline: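 Caspase 3 measured by Western blot. RIPA lysates, 50 μg protein run on 12% SDS–PAGE. Anti-caspase 3 (1:1000) and tubulin loading control (1:10000) overnight at 4 °C; HRP secondary for 2 h. ECL detection and densitometry.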

[2] = tested on: TA3/Ha; assay: Induction of apoptosis in mouse TA3/Ha cells assessed as early stage apoptotic cells at 0.5 uM after 24 to 48 hrs using annexin V/propidium iodide staining by flow cytometry; type: functional, cell-based
Outline: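 Annexin V-FITC/PI flow cytometry on 1 × 10^5 cells/mL treated for 24 and 48 h at 37 °C, 5% CO2. 5 min staining at room temperature; 5000 events recorded. Early apoptosis scored as annexin V+/PI−. Staurosporine 10 μM as positive control; at least three experiments, ANOVA with Bonferroni test.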

[3] = tested on: TA3/Ha; assay: Cytotoxicity against mouse TA3/Ha cells up to 24 hrs by lactate dehydrogenase assay; type: functional, cell-based
Outline: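 LDH release measured with a kit on 2 × 10^5 cells/mL incubated at 37 °C, 5% CO2, 90% humidity. Supernatant taken after centrifugation at 600g for 3 min, then 30 min with reaction mix at room temperature; absorbance read at 450 nm.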

[4] = Cytotoxicity against mouse TA3/Ha cells after 48 hrs by neutral red assay; type: functional, cell-based
Outline: (§1)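 Neutral red uptake after 48 h exposure at 37 °C, 5% CO2. Seeding: 1 × 10^5 cells/mL for TA3, TA3-MTX-R and CCRF-CEM; 4 × 10^4 cells/mL for MM3MG. Dye at 100 μg/mL for 2 h, then ethanol/acetic acid extraction and absorbance at 540 nm. IC50 from variable-slope sigmoidal dose–response fit; at least three independent experiments in triplicate, mean ± SEM.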

[5] = Cytotoxicity against mouse multidrug-resistant TA3-MTX-R cells after 48 hrs by neutral red assay; type: functional, cell-based; outline: as §1
[6] = tested on: CCRF-CEM; assay: Cytotoxicity against human CCRF-CEM cells after 48 hrs by neutral red assay; type: functional, cell-based; outline: as §1
[7] = Cytotoxicity against mouse MM3MG cells after 48 hrs by neutral red assay; type: cell-based; outline: as §1
[8] = Uncoupling respiration effect in mouse TA3/Ha cells after 2 mins by polarographic analysis in presence of FCCP; type: functional
Outline: (§2)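 Polarographic respiration of digitonin-permeabilized cells (0.013 μg/mg protein; 2.5 mg protein/mL) in PBS pH 7.4 with 10 mM succinate and 1 μg/mL oligomycin. Cations added in 3 μL DMSO. Atractyloside 5 nmol/mg protein was added before succinate. FCCP added at the end: 0.15 μM for TA3, 0.25 μM for TA3-MTX-R. Slope and K0.5 taken from log–log linear regression; at least three experiments.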

[9] = Uncoupling respiration effect in mouse TA3-MTX-R cells after 2 mins by polarographic analysis in presence of FCCP; type: functional; outline: as §2
[10] = tested on: TA3/Ha; assay: Reduction of ATP level in mouse TA3/Ha cells at 1 to 20 uM after 2 hrs by CellTiter-Glo luminescent assay; type: functional, cell-based
Outline: (§3)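 CellTiter-Glo luminescence on 2 × 10^5 cells/mL incubated with cation for 2 h. Aliquot held 10 min at room temperature in the dark before reading; at least three experiments.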

[11] = tested on: TA3/Ha; assay: Reduction of ATP level in mouse TA3/Ha cells after 2 hrs by CellTiter-Glo luminescent assay; type: functional, cell-based; outline: as §3
[12] = Toxicity in mouse TA3/Ha cells assessed as cell membrane integrity after 24 hrs using propidium iodide by flow cytometry; type: cell-based; settings: 2 to 4 h, in the assay text read “after 2 to 4 hrs” for “after 24 hrs”
Outline: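 Membrane integrity by PI uptake on flow cytometry. Cells were seeded, grown for 24 h at 37 °C, 5% CO2, then given fresh medium with cation for 2 and 4 h before PI was added. Mean ± SEM of at least three experiments.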

[13] = tested on: TA3/Ha; assay: Decrease of mitochondrial transmembrane potential in mouse TA3/Ha cell mitochondria at 0.2 nmol after 5 mins by safranin and JC-1 staining; type: functional
Outline: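 Mitochondria isolated from TA3/Ha tumour cells (washed, BSA-free), 1.0 mg/mL protein. Safranin 20 μM, read 5 min; then 2 mM glutamate + 2 mM malate, read 5 min; then cation added. ΔΨm followed as ΔA511−533nm spectrophotometrically.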

O=C(OCCCCCCCCCCCC[P+](c1ccccc1)(c1ccccc1)c1ccccc1)c1cc(O)c(O)c(O)c1.[Br-]
Activity [1]: inactive
Activity [2]: Active
Activity [3]: Active
IC50 [4]: 740 nM
IC50 [5]: 1200 nM
IC50 [6]: 580 nM
IC50 [7]: 1380 nM
K0.5 [8]: 2.9 ×10⁻⁵ M
K0.5 [9]: 3.1 ×10⁻⁵ M
Activity [10]: Active
Activity [11]: Dose-dependent effect
Activity [12]: Non-toxic

CCCCCCCCOC(=O)c1cc(O)c(O)c(O)c1 [OCTYL_GALLATE]
IC50 [4]: 35900 nM
IC50 [5]: 29800 nM
IC50 [6]: 58500 nM
IC50 [7]: > 200000 nM

N#CC(C#N)=NNc1cccc(Cl)c1
Activity [13]: Active
